Assay results published in ChEMBL document CHEMBL1133445, “Nonpeptide alpha(v)beta(3) antagonists. 1. Transformation of a potent, integrin-selective alpha(IIb)beta(3) antagonist into a potent alpha(v)beta(3) antagonist” (J Med Chem, 2000).

Tests used:
[1] = target: T1, Integrin alpha-V/beta-3 (Homo sapiens, UniProt P05106+P06756); test: Displacement of [125I]echistatin from human recombinant alpha-v beta-3 receptor; assay type: protein-complex assay
Summary of the method: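 Cell extracts of HEK 293 stably transfected with human αvβ3 (~10 × 10^6 receptors/cell) incubated with 30 pM 125I-echistatin in Tris-HCl pH 7.8 buffer with NaCl, Ca/Mg and 0.1% BSA. Nonspecific binding with 1 μM unlabeled echistatin. Bound ligand separated by filtration on poly(ethylenimine)-soaked filters and gamma-counted. Error given as SD.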

[2] = species: Homo sapiens; test: In vitro inhibition of the rate of ADP-stimulated human gel-filtered platelet aggregation (PLAGGIN); assay type: functional
Summary of the method: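 Gel-filtered human platelets at 2×10^8/mL with 0.1 mg/mL human fibrinogen and 1 mM CaCl2. Light-transmittance aggregometry at 37 °C, with aggregation started by 10 μM ADP in the presence of test compound or vehicle.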

[3] = target: T1, Integrin alpha-V/beta-3; test: Displacement of [125I]nonpeptide ligand (compound 7) from purified human recombinant alphaV-beta3; assay type: protein-complex assay
Summary of the method: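 αvβ3 purified from 293 cells overexpressing human recombinant receptor, captured on wheatgerm agglutinin scintillation proximity beads. Incubated with ~40 pM final 125I-labeled nonpeptide ligand in HEPES pH 7.5 binding buffer with Ca2+/Mg2+, overnight at 4 °C with rocking. Nonspecific binding with 1 μM final cold ligand. Counted by scintillation; IC50 derived. Error given as SD.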

[4] = species: Rattus norvegicus; test: In vitro inhibition of rat osteoclast-mediated bone resorption (BONE RES)
[5] = target: T1, Integrin alpha-V/beta-3; test: Dissociation constant of radiolabeled compound binding to alpha-v-beta-3; assay type: protein-complex assay
[6] = tested on: Rattus norvegicus; test: Inhibition of the increase of serum calcium levels in a dose-dependent fashion after subcutaneous infusion for 6 hr to TPTX rats at doses 0.20, 0.67, and 2 mg/kg/h; assay type: organism-based; parameters: route subcutaneous
Summary of the method: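 Rats thyroparathyroidectomized and kept on a low-calcium diet; those with serum Ca < 8 mg/dL used. On day 3, anesthetized rats got subcutaneous infusion of vehicle or compound. Bovine PTH(1–34) at 0.03 nmol/h by osmotic minipump started 30 min later. Serum calcium measured at baseline and at the 4–6 h endpoint. Plasma drug levels measured by the echistatin binding bioassay.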

[7] = Half-life following a 1 mg/kg iv bolus dose to male rats (n=4); assay type: ADME, organism-based; parameters: dose 1 mg/kg, route intravenous; details: rat, in vivo

T1 sequence (P05106 27-788 limits assumed): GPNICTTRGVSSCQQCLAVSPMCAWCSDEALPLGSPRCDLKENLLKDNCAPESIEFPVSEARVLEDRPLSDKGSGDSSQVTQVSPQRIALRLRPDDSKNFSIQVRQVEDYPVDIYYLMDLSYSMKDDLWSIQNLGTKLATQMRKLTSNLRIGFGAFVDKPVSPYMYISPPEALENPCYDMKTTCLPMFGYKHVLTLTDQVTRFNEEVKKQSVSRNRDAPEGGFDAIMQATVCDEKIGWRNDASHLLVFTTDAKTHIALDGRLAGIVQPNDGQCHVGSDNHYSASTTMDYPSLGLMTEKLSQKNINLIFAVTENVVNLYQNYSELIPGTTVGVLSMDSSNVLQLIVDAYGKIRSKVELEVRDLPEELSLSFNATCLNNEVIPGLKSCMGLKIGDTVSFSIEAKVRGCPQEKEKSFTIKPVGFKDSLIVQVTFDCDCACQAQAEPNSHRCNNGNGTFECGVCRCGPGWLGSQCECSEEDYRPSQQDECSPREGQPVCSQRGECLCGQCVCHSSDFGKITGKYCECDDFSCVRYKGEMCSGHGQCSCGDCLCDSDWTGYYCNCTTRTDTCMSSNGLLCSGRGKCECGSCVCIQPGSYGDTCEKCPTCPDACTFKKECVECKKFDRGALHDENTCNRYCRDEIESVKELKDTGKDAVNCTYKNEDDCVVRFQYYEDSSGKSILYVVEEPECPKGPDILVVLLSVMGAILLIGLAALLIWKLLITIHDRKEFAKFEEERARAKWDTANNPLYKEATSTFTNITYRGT
T1 sequence (P06756 31-889 limits assumed): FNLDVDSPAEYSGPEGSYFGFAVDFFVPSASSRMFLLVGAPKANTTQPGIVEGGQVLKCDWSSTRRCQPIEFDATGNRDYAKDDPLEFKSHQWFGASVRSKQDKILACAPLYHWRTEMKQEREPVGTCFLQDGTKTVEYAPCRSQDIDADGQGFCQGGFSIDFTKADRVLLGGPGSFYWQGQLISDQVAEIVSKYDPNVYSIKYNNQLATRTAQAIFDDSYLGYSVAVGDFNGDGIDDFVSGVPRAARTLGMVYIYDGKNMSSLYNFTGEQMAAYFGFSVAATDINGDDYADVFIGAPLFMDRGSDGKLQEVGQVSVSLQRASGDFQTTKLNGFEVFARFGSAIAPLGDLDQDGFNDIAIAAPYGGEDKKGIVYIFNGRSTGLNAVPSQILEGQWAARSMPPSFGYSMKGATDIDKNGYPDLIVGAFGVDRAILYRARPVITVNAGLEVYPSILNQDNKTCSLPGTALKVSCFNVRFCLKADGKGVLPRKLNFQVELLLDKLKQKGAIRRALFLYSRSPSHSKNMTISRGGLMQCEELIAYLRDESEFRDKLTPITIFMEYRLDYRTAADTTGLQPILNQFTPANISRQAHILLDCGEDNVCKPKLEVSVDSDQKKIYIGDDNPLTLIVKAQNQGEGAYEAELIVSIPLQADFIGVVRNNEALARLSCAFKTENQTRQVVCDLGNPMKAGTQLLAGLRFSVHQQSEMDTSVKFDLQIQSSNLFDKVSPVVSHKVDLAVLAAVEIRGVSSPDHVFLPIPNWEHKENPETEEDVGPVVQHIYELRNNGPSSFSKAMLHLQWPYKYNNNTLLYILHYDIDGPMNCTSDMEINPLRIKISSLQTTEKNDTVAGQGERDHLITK
T1 sequence (P06756 891-1048 limits assumed): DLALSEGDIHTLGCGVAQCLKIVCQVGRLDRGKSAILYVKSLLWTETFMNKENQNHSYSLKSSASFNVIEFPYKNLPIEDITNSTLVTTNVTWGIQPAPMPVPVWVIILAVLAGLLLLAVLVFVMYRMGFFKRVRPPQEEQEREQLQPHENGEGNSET

Question: Which IC50 [1] does the source give for `N=C(N)NCCOc1ccc(C(=O)NC[C@H](NS(=O)(=O)c2ccccc2)C(=O)O)cc1` here?
Answer: Its IC50 is 1.8 nM.

Question: And the IC50 [2]?
Answer: The IC50 was 17 nM.

Question: And the IC50 [3]?
Answer: Its IC50 is 10.7 nM.

Question: What about the IC50 [4] of the same compound?
Answer: The IC50 was 300 nM.

Question: What does the source list for `Nc1cccc(CCc2ccc(C(=O)NC[C@H](NS(=O)(=O)c3ccc(I)cc3)C(=O)O)cc2)n1`?
Answer: IC50 [1]: 0.1 nM; IC50 [2]: 1600 nM; Kd [5]: 0.06 nM; IC50 [3]: 0.08 nM

Question: Which results are given for `O=C(NC[C@H](NS(=O)(=O)c1ccccc1)C(=O)O)c1ccc(CCc2ccc3c(n2)NCCC3)cc1`?
Answer: IC50 [1]: 0.3 nM; IC50 [2]: 260 nM; IC50 [6]: 200 nM; IC50 [3]: 0.07 nM; IC50 [4]: 3 nM; half-life [7]: < 30 min

Question: What does the source list for `O=C(NC[C@H](NS(=O)(=O)c1ccccc1)C(=O)O)c1ccc(OCCC2CCNCC2)cc1`?
Answer: IC50 [1]: > 1000 nM; IC50 [2]: 10 nM; IC50 [3]: > 1000 nM

Question: For `Nc1cccc(CCc2ccc(C(=O)NC[C@H](NS(=O)(=O)c3ccccc3)C(=O)O)cc2)n1`, which IC50 [1] is on record?
Answer: The IC50 was 0.4 nM.

Question: And the IC50 [2]?
Answer: The IC50 was 140 nM.

Question: And the IC50 [3]?
Answer: The IC50 was 0.44 nM.

Question: What about the IC50 [4] of the same compound?
Answer: The IC50 was 8 nM.

Question: For `O=C(NC[C@H](NS(=O)(=O)c1ccccc1)C(=O)O)c1ccc(OCCNC2=NCCCN2)cc1`, which IC50 [1] is on record?
Answer: The IC50 was 0.7 nM.

Question: And the IC50 [2]?
Answer: Its IC50 is 44 nM.

Question: And the IC50 [3]?
Answer: Its IC50 is 0.93 nM.

Question: And the IC50 [4]?
Answer: Its IC50 is 46 nM.
